Results: article PMC10515597 (ACS Omega, 2023)
Where a SMILES comes first, the peptide text is derived from it. Bridges are numbered along the chain shown (N, C = ends). Roman numbers before positions name the chains, in order. The star is where a group is joined. X2 = O=C(N=C(NCc1ccc(C(=O)*)cc1)Nc1ccc(Br)cc1)c1ccccc1

Assays:
[1] = tested on: L. amazonensis intracellular amastigotes; test: Antiamastigote activity in infected macrophages; assay type: cell-based, Leishmania amazonensis; settings: 24 h; for IC50: Leishmania amazonensis, Macrophage, read-out: IC50 amastigote
In short: (§1)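 Swiss mouse peritoneal macrophages (3 × 10⁵ cells mL⁻¹, complete RPMI-1640) adhered on coverslips for 4 h at 37 °C, 5% CO₂. They were infected 18 h with stationary-phase L. amazonensis promastigotes (MPRO/BR/1972/M1841-LV-79) at 10:1 and washed. Test compound (0.02–10 μM) was added for 24 h. Giemsa-stained cells were counted for infection index (% infected cells × parasites per infected cell). IC50 by nonlinear regression. Duplicates, three independent experiments.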

[2] = tested on: L. mexicana intracellular amastigotes; test: Antiamastigote activity in infected macrophages; assay type: cell-based; settings: Leishmania mexicana, Macrophage, 48 h, read-out: IC50 amastigote
In short: as §1, with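 “8” for “18”, “mexicana” for “amazonensis”, “(MNYC/BZ/62/M379)” for “(MPRO/BR/1972/M1841-LV-79)”, “48” for “24”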

[3] = tested on: Leishmania amazonensis amastigotes; settings: read-out: IC50-ama; L. amazonensis amastigotes ref 28; cited from earlier work
[4] = tested on: L. amazonensis promastigotes; test: Antipromastigote assay, viable promastigotes counted with trypan blue; assay type: cell-based; settings: Leishmania amazonensis, 72 h, read-out: IC50 promastigote
In short: (§2)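 Promastigotes were grown at 28 °C to mid-log phase: L. amazonensis (MPRO/BR/1972/M1841-LV-79) in LIT medium, L. mexicana (MNYC/BZ/62/M379) in Schneider's medium with 10% heat-inactivated FBS. Exponential-phase cells were plated at 1 × 10⁷ mL⁻¹ with test compound 1.28–100 μM. After 72 h, viable promastigotes were counted by trypan blue in a Neubauer chamber. Duplicates, three independent experiments.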

[5] = tested on: L. mexicana promastigotes; test: as above; assay type: cell-based; settings: Leishmania mexicana, read-out: IC50 promastigote
In short: as §2

[6] = Cytotoxic activity, MTT colorimetric method; assay type: cell-based, Swiss mice; settings: Swiss, mouse, murine peritoneal macrophages

CC(C)C[C@H](NC(=O)[C@H](Cc1c[nH]cn1)NC(=O)[C@H](Cc1ccc(O)cc1)NC(=O)[C@H](CCCNC(=N)N)NC(=O)[C@H](Cc1ccc(O)cc1)NC(=O)[C@H](CCCCN)NC(=O)[C@@H](N)CCCCN)C(=O)N[C@@H](CCCCN)C(=O)N1CCC[C@H]1C(=O)N[C@@H](Cc1ccccc1)C(=O)NCCCC[C@H](NC(=O)[C@H](Cc1ccccc1)NC(=O)[C@@H]1CCCN1C(=O)[C@H](CCCCN)NC(=O)[C@H](CC(C)C)NC(=O)[C@H](Cc1c[nH]cn1)NC(=O)[C@H](Cc1ccc(O)cc1)NC(=O)[C@H](CCCNC(=N)N)NC(=O)[C@H](Cc1ccc(O)cc1)NC(=O)[C@H](CCCCN)NC(=O)[C@H](CCCCN)NC(=O)c1ccc(CNC(=NC(=O)c2ccccc2)Nc2ccc(Br)cc2)cc1)C(N)=O [(GVL1)-p-Bt] (I: X2-KKYRYHLKPFK-NH2 / II: H-KKYRYHLKPF; amide I:11-II:C)
infection rate, fold lower than untreated cells and Amph B ([1]; L. amazonensis, at the tested concentrations (10 and 5 μM)): 3–4 fold

C[C@@H]1[C@H](O)[C@@H](C)/C=C/C=C/C=C/C=C/C=C/C=C/C=C/[C@H](O[C@@H]2O[C@H](C)[C@@H](O)[C@H](N)[C@@H]2O)C[C@@H]2O[C@](O)(C[C@@H](O)C[C@@H](O)[C@H](O)CC[C@@H](O)C[C@@H](O)CC(=O)O[C@H]1C)C[C@H](O)[C@H]2C(=O)O [Amph B, amphotericin B]
IC50 [2]: 0.73 ± 0.2 µM | IC50 [3]: 4.9 µM | IC50 [4]: 0.7 ± 0.2 µM | IC50 [1]: 0.63 ± 0.02 µM | IC50 [5]: 0.45 ± 1.2 µM

O=C(O)c1ccc(CN/C(=N/C(=O)c2ccccc2)Nc2ccc(Br)cc2)cc1 [GVL1, (Z)-4-((2-benzoyl-3-(4-bromophenyl)guanidino)methyl) benzoic acid]
IC50 [2]: 7.5 ± 3.53 µM | IC50 [4]: 34.4 ± 0.1 µM | IC50 [1]: 8.9 ± 1.41 µM | IC50 [5]: 51.8 ± 0.1 µM

O=C(NC(=Nc1ccc(Br)cc1)NCc1ccccc1)c1ccccc1 [LQOF-G2, N-benzoyl-N′-benzyl-N″(4-bromophenyl)guanidine]
IC50 [3]: 5.6 µM | IC50 [4]: 19.6 ± 0.2 µM | IC50 [1]: 5.6 ± 2.5 µM | CC50 [6]: 737.9 ± 1.4 µM
